Results on three compounds are retold here after ChEMBL document CHEMBL2401619, “Novel small molecule inhibitors targeting the "switch region" of bacterial RNAP: structure-based optimization of a virtual screening hit” (Eur J Med Chem, 2013).

In brackets after ≈: the same amount, converted by molar mass.

The test system of test [1] is Escherichia coli. Kind of test: Reduction of resistance frequencies in Escherichia coli expressing ToLC mutant at 2 x MIC after 16 hrs relative to rifampicin, myxopyronin. Type of test: functional. An outline of the steps:
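E. coli TolC cell count per mL set by plating dilutions on LB agar and counting colonies. […] Resistance frequency derived from the threshold inoculum at which growth (resistance) appeared.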

The test system of test [2] is Staphylococcus aureus. As to the kind of experiment: Antibacterial activity against Staphylococcus aureus subsp. aureus Newman assessed as growth inhibiiton after 18 hrs. Format: functional. An outline of the steps: (§1)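 Broth dilution in LB, start OD600 0.03, compounds predissolved in DMSO (max 1% final), serial dilutions 0.02–100 µg/mL tested in duplicate. Incubation 18 h, 37 °C, 50 rpm (200 rpm for PAO1). OD read at start and after incubation. MIC is the lowest concentration with no detectable growth. Values are means of two independent runs, three if MIC <10 µg/mL.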

Test [3] is described as follows: Antibacterial activity against Bacillus subtilis subsp. subtilis assessed as growth inhibiiton after 18 hrs. Type of test: functional. An outline of the steps:
as §1

The subject of test [4] is Pseudomonas aeruginosa. Kind of test: Antibacterial activity against Pseudomonas aeruginosa PAO1 assessed as growth inhibiiton after 18 hrs. Type of test: functional. To be noted: PAO1, 18 h. An outline of the steps: as §1
Test [5] relates to Escherichia coli. As to the kind of experiment: Antibacterial activity against Escherichia coli K-12 assessed as growth inhibiiton after 18 hrs. Type of test: functional. To be noted: K-12, 18 h. An outline of the steps: as §1
Test [6] relates to Escherichia coli. As to the kind of experiment: Antibacterial activity against Escherichia coli expressing ToLC mutant assessed as growth inhibiiton after 18 hrs. Format: functional. In outline: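 E. coli TolC (efflux-defective) in LB, start OD600 0.03, compounds predissolved in DMSO (max 1% final); serial dilutions, final 0.02–100 µg/mL, each concentration in duplicate. OD read at compound addition and after 18 h at 37 °C, 50 rpm. MIC = lowest concentration with no detectable growth; mean of two independent runs (three if MIC < 10 µg/mL).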

The nature of test [7]: Inhibition of Escherichia coli RNAP assessed as incorporation of [5,6-3H]UTP preincubated for 10 mins followed by DNA template and ATP, CTP, GTP, UTP, [5,6-3H]UTP addition measured after 10 mins by scintillation counting analysis. In outline:
(§2)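 Purchased E. coli RNAP holoenzyme (1 unit, 0.5 µg) with 40 mM Tris-HCl pH 7.5, 150 mM KCl, 10 mM MgCl2, 10 mM DTT, 0.1% CHAPS, RNase inhibitor and compound in 2% DMSO final, preincubated 10 min at 25 °C. Reaction started with religated pcDNA3.1 template (3500 ng), 400 µM ATP/CTP/GTP, 100 µM UTP and 60 nCi [3H]-UTP, then run 10 min at 37 °C. TCA-precipitated RNA counted by scintillation and compared with DMSO controls.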

Test [8] deals with Escherichia coli. Kind of test: Inhibition of Escherichia coli RNAP assessed as incorporation of [5,6-3H]UTP at 50 uM preincubated for 10 mins followed by DNA template and ATP, CTP, GTP, UTP, [5,6-3H]UTP addition measured after 10 mins by scintillation counting analysis relative to control. An outline of the steps:
as §2

Test [9] has as its system Escherichia coli. Kind of test: Inhibition of RNAP in Escherichia coli expressing ToLC mutant assessed as reduction of RNA level at 100 uM after 40 mins by whole cell assay in presence of [3H]-uridine relative to control. In outline: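 E. coli TolC grown in LB. 3H-uridine (1 µCi/mL) added in log phase, 3 min before compound (100 µM, 0.5% DMSO). 300 µL culture harvested 40 min later and precipitated with 2 volumes of 10% TCA for 45 min at 4 °C. Precipitate collected on glass-fibre filters and radioactivity counted.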

Take `CCN(Cc1ccccc1)C(=O)Nc1cc(-c2cccc(Cl)c2)sc1C(=O)O`: the “fold change (FC)” value in test [1] is over 500. The MIC in test [2] was 21 µg/mL (≈ 50.6 µM); in test [3] it was 12 µg/mL (≈ 28.9 µM); in test [4], over 100 µg/mL; in [5] it was over 100 µg/mL; in [6] it was 9 µg/mL (≈ 21.7 µM). Also, the IC50 in [7] is 72 µM. Further, the pIC50 in test [7] was found to be 4.14.

`CCOC(=O)c1c(NC(=O)Nc2ccccc2)sc2c1CCCCCC2` [UREIDOTHIOPHENE]: the inhibition in test [8] was found to be 2%.

Consider `CCN(Cc1ccccc1)C(=O)Nc1cc(-c2ccc(Cl)c(Cl)c2)sc1C(=O)O`, for which the MIC in [2] was 8 µg/mL (≈ 17.8 µM); in test [3], 11 µg/mL (≈ 24.5 µM); in test [4], over 25 µg/mL; in test [5], over 25 µg/mL; in test [6], 10 µg/mL (≈ 22.3 µM). The inhibition in test [9] worked out at 60%. The concentration for half-maximal inhibition (IC50) in test [7] amounted to 22 µM. In test [7], the pIC50 turned out to be 4.66.
